Source: publication PMC10401000 (Proceedings of the National Academy of Sciences of the …, 2023)

Assays:
[1] = system: β2AR; settings: cited from earlier work
[2] = system: HASM cells; test: Magnetic twisting cytometry, HASM cell stiffness; assay type: cell-based, human; settings: 10 μM ISO
In short: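 Magnetic twisting cytometry: integrin-anchored beads on serum-deprived, post-confluent HASM cells from nonasthma donors, plated at 30,000 cells/cm² on collagen I and kept serum-free for 24 h. Cells were pretreated ± 1 μM test compound for 30 min. […] Stiffness was normalized to each cell's baseline; linear mixed-effect model on log data; 463 to 473 cells.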

Structure (SMILES)	allosteric modulator activity at the β2AR [1]	time to peak relaxation [2] [min]
Nc1nc(Nc2ccccc2)nc2ccc(Br)cc12 [AS408]	NAM for both ISO-mediated cAMP production and β-arrestin recruitment	
CC(C)NCC(O)c1ccc(O)c(O)c1 (centres unmarked) [ISO, isoproterenol]		4 to 5
